High-throughput results (PubChem BioAssay)
Kir21 block = inhibitors of mouse Kir2.1 inward-rectifier potassium channel | P35561 | B-score at 10 µM | hit rate 0.85% among 310,000 | HEK293-Kir2.1, FluxOR thallium flux fluorescence; active compounds read low;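 active = fluorescence ratio B-score at or below minus 3 SD of library scores, with starting-brightness B-score within 2 SD, cut at about -4.2 in these data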;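 also: channel flux triggered by added potassium and thallium sulfate stimulus; B-score of peak minus minimum fluorescence over baseline after thallium stimulus; more negative B-score means stronger Kir2.1 block with less thallium influx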
hERG protect = compounds protecting human hERG from proarrhythmic drug block | CHO-hERG, FluxOR thallium flux, dofetilide IC70 present | activation (rescue from dofetilide block), less the hit threshold, % at 10 µM | hit rate 0.51% among 310,000 | AID 1511;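 active = activation above the mean of controls blocked by dofetilide plus 5 SD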;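 also: thallium influx through hERG after potassium depolarization seen as dye fluorescence rise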
KCNQ1 block = inhibitors of human KCNQ1 potassium channel. P51787. CHO-K1 KCNQ1, FluxOR thallium flux fluorescence; active compounds read high. B-score at 10 µM. hit rate 1.3% among 310,000. AID 2642;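 active = compounds whose thallium flux B-score, printed positive for inhibition, exceeds three library SD while starting fluorescence stays within three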;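 also: channel opened by potassium depolarization with thallium stimulus after 20 min compound exposure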
Target sequence (P51787 whole entry, looked up): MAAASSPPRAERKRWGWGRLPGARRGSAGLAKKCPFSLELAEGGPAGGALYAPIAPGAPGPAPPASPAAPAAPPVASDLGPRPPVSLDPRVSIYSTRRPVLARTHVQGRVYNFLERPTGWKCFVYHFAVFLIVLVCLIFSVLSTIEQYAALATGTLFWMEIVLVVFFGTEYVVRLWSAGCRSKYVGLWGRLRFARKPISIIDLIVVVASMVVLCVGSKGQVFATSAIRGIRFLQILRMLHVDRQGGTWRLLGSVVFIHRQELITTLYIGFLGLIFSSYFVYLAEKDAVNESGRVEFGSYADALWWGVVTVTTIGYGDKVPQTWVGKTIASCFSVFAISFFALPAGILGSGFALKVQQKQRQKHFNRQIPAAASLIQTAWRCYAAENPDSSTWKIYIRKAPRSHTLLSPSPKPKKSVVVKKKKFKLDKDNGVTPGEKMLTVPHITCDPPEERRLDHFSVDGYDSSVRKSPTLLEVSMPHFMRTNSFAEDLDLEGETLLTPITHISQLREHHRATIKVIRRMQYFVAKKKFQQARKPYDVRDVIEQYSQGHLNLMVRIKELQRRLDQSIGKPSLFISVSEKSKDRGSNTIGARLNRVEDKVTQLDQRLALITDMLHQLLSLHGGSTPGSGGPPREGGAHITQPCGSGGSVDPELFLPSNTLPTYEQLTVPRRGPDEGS
KCNQ1 pot = potentiators or activators of human KCNQ1 potassium channel; CHO-K1 KCNQ1, thallium flux FluxOR fluorescence; active compounds read high; B-score at 10 µM; hit rate 0.35% among 310,000; AID 2648;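 active = fluorescence ratio B-score, a plate-corrected score, at least three library SD, with initial intensity B-score within 5 SD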
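Assay system: CHO-K1 cells stably expressing KCNQ1; Medium: assay buffer with matched DMSO; Also added: K+/Tl+ depolarizing stimulus; Dosing: single dose; Timing: dye 90 min, compound 20 min, room temperature; Measured by: kinetic FluxOR thallium fluorescence, 10-s 1-Hz baseline, 110-s post-stimulus read; Read-out: peak-minus-minimum fluorescence over initial fluorescence, negative-control normalized, B-scored.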
KCNK3 inh = human KCNK3 channel inhibition, primary screen | CHO-KCNK3 thallium flux, FluxOR fluorescence; active compounds read low | B-score at 10 µM | hit rate 0.84% among 340,000;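 active = B-score under library mean minus 4 SD, starting fluorescence ratio at most library mean plus 5 SD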;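 also: more negative B-score means stronger inhibition of thallium flux through KCNK3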
KCNK9 block = human KCNK9 channel inhibition. HEK293 KCNK9, FluxOR thallium flux fluorescence; active compounds read low. hit rate 1.2% among 310,000. Q9NPC2. B-score at 10 µM. AID 488922;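 active = ratio B-score over 3 SD below the library mean, with starting fluorescence within 5 SD of its mean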;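 also: negative B-score means less thallium flux so channel inhibition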
Active calls of the source: *; i = inactive; . = no result shown; ! = not active in a repeat. Rows were chosen to be rich in hits. Some 3.7% of all compounds tested hit in one or more screens of this group.

SMILES	Kir21 block	hERG protect	KCNQ1 block	KCNQ1 pot	KCNK3 inh	KCNK9 block
CCN(CC)CC(=O)Nc1ccc2c(c1)Nc1ccccc1CC2	-5.6*	-2	i	8*	i	i
Cc1cc(C=O)c2c(c1)C=CC1(Oc3ccccc3C(=O)N1C)O2 (configuration not stated)	-1	21*	i	i	.	i
CCCc1cc(=O)[nH]c(SCC(=O)NC(=O)c2ccccc2)n1	0.12	-9	i	i	i	i
COc1cccc(NC(=O)NCC2CCN(Cc3ccc(F)cc3)CC2)c1	0	-6	i	8*	i	i
COc1cc(CN(C)CCc2ccccc2)ccc1OCc1ccccc1	-7.6*	-17	i	i	i	i
Cc1ccc(OCCC(=O)OCC(=O)Nc2ccc(C)c(S(=O)(=O)N3CCOCC3)c2)cc1	.	.	.	.	i	.
O=C(Oc1ccc(-c2ccccc2)cc1)c1ccco1	.	.	.	.	i	.
CC(C)Oc1ccc(C(=O)NC(=S)Nc2ccc(Cl)c(C(=O)O)c2)cc1	-0.33	-12	i	i	i	i
O=C(Oc1ccc(-c2nnco2)cc1)C1CCN(C(=O)c2ccc(F)cc2)CC1	0.37	-4	i	i	i	i
Cc1noc(-c2ccc(C(F)(F)F)cc2)c1NC(=O)Nc1ccc(Cl)cc1	-0.91	-12	i	i	i	i
CCCNC(=O)c1ccccc1NC(=O)c1ccc(CSc2ccccc2)cc1	0.2	-3	6*	i	i	i
CCCCN(C)CCNC(=O)c1cn(C)c(=O)c2c1c1ccccc1n2C	-0.44	-7	i	i	i	i
CC(=O)Nc1ccc2oc(-c3ccccc3Br)nc2c1	0.13	-6	i	i	i	i
CC(=O)N1CCc2cc(S(=O)(=O)N3c4ccccc4CC3C)ccc21 (configuration not stated)	1.1	5.4*	i	i	i	i
O=C(Nc1nc2ccccc2[nH]1)c1ccccc1[N+](=O)[O-]	-0.43	-6	i	i	i	i
O=c1[nH]c(CSc2ccccn2)nc2c1oc1ccccc12	0	1	i	i	i	i
NNC(=S)NC1CCCCCCCCCCC1	-2	-18	8*	i	i	i
CCOC(=O)C1=C(c2ccccc2)NC(=O)NC1c1ccc(O)c(Cl)c1 (configuration not stated)	-7.8*	13*	i	i	i	i
O=C1C(=Nc2cccc(Cl)c2)CC(c2ccc(Cl)cc2)N1c1cccc(Cl)c1 (configuration not stated)	-0.67	-8	i	i	i	i
COc1ccccc1OCCNC(=O)c1cccc(S(=O)(=O)N2CC(C)OC(C)C2)c1 (configuration not stated)	0.03	-9	i	i	i	i
ON=C(CCc1ccccc1)CCc1ccccc1	.	.	.	.	i	.
COC(=O)C1=C(C)N(Cc2ccccc2)C(=NCCc2cccnc2)N[C@H]1c1ccccc1	-11*	-7	i	i	i	i
Cc1ccc(CNS(=O)(=O)c2c(C(=O)N3CCCCC3)c(C)n(C)c2C)o1	-0.49	-1	i	i	i	i
CC(C)N(CCNC(=O)c1nn(Cc2ccccc2)c(=O)c2ccccc12)C(C)C	-0.35	-5	i	i	i	i
O=C(O)CN1C(=O)/C(=C\c2cn(CC(=O)N3CCOCC3)c3ccccc23)SC1=S	-7.7	-15	6*	i	i	i
SMILES	Kir21 block	hERG protect	KCNQ1 block	KCNQ1 pot	KCNK3 inh	KCNK9 block
N#CC(C#N)=C1C=CC=CN1/C(=C\c1ccccc1)C(=O)c1cccs1	-5*	-25	i	i	i	i
CCCc1cc(-c2nc(N)ncc2-c2ccc3c(c2)OCCCO3)c(O)cc1OC	1.6	-14	7*	i	i	i
CSC(=S)N/N=C/c1ccc(Br)cc1	0.26	19*	i	41*	i	i
NCC(c1ccc(Cl)cc1Cl)c1c[nH]c2ccccc12 (configuration not stated)	-8.7*	-8	i	i	i	i
COc1cc(/C=C2\SC(=S)NC2=O)ccc1OS(=O)(=O)c1ccccc1	0.04	-12	i	26*	.	i
COc1ccc(-n2nnc3c(SC(C(C)=O)C(=O)N(C)C)ncnc32)cc1 (configuration not stated)	-1.4	-8	i	i	i	i
COc1cccc(OCC(O)CN2CCc3ccccc3C2)c1 (configuration not stated)	-0.16	-4	i	i	i	i
O=C(OCc1ccccc1)c1cccc(-c2nnc(-c3ccccc3)o2)c1	-0.52	-34	i	i	i	i
CCCCCCCCCCCCCCCC[n+]1ccccc1	.	.	.	.	-11*!	.
COc1cc(Nc2cccc[n+]2C)cc(OC)c1OC	1.6	-6	i	i	i	i
Cc1ccc(OCCSc2nnc(NC(=O)c3ccco3)s2)cc1	-0.46	-4	i	i	i	i
Cc1cc(=O)c(C(=O)O)nn1-c1ccccc1Cl	1.8	-4	i	i	i	i
O=C(Cc1cccs1)N[C@@H]1c2ccccc2CC[C@@H]1OCc1ccccc1	.	.	.	.	i	.
CCn1c2ccccc2c2cc(Nc3cc(C)nc4ncnn34)ccc21	-7.6*	-23	i	i	i	i
CCC1=NN(C(=O)C(=O)Nc2ccc(Br)cc2)C(O)(C(F)(F)F)C1 (configuration not stated)	0.86	-3	6*	i	i	i
S=C(N/N=C/c1ccc(Br)cc1)N1CCCCC1	2.1	-5	i	i	i	i
COc1cccc(/C=C2\SC(=O)N(CC(=O)NCCCn3ccnc3)C2=O)c1	-2	-7	i	i	i	i
C/C(CCc1ccccc1)=N/NC(=O)C(=O)NC(C)c1ccccc1 (configuration not stated)	0.81	-9	i	i	i	i
CCOC(=O)C(=CNc1ccc(Oc2cccnc2)nc1)C(=O)OCC	0.2	4.6*	i	i	i	i
Cc1ccc(C(C)C)c(OCCCN(C)Cc2ccccc2)c1	-11*	-16	i	i	i	i
CCOC(=O)c1sc(=NC(=O)c2cccc(C)c2)n(C)c1C	-0.05	5.7*	i	i	i	i
COc1ccc(-n2nnnc2/C=C\Nc2ccc(C)cc2)cc1	-0.25	-18	i	i	i	i
COc1ccccc1-c1c(C)oc2c(CN3CCN(C)CC3)c(O)ccc2c1=O	0.79	-11	i	i	i	i
